Consider 4 compounds from ChEMBL document CHEMBL4431315, “Jatrophane Diterpenoids as Modulators of P-Glycoprotein-Dependent Multidrug Resistance (MDR): Advances of Structure-Activity Relationships and Discovery of Promising MDR Reversal Agents” (J Med Chem, 2016).

Each structure is given as a SMILES string. pIC50: −log10 of the molar value. Calls of active or inactive are those of the source. No cut-off for these calls is given here. Some results are limits rather than exact numbers.

Data set [1] in a line: Metabolic stability in Sprague-Dawley rat liver microsomes assessed as rate constant at 100 uM by HPLC-UV analysis. Type of data set: ADME, Microsome. The gist of the method:
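Rat liver microsomes at 1 mg protein/mL final, compound at 100 μM final (from a 10 mM CH3CN stock), in 100 mM PBS with 3.0 mM MgCl2 and 1.0 mM NADPH, pH 7.4, 37 °C. Sampled at 0 to 180 min and stopped with ice-cold CH3CN. Control run without NADPH. Centrifuged supernatants analysed by HPLC-UV; three independent experiments in triplicate.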
A general note: Liver microsomes are vesicles of endoplasmic reticulum, rich in cytochrome P450 enzymes.

The target in data set [2] is T1, ATP-dependent translocase ABCB1 (Homo sapiens, UniProt P08183). Nature of the data set: Inhibition of P-gp mediated efflux in adriamycin-resistant human HepG2 cells assessed as intracellular rhodamine-123 accumulation at 2 uM incubated in dark condition for 90 mins by flow cytometry relative to control. Type of data set: cell-based. In short, it runs like this: (§1)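 HepG2/ADR cells seeded at 5 × 10^5/well and given compound plus 10 μM Rho123 in the dark at 37 °C for 90 min. Cells washed twice in ice-cold PBS, resuspended in PBS, read by flow cytometry in FL1 (Em 525 nm). Fold of control = (treated fluorescence − background)/(Rho123-only fluorescence − background).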

Data set [3] in a line: Half life in Sprague-Dawley rat liver microsomes at 100 uM by HPLC-UV analysis. The class given is ADME, Microsome.
A further data set has as its system NCI/ADR-RES. Put plainly: Intrinsic cytotoxicity against human MCF7/ADR cells assessed as inhibition of cell proliferation after 48 hrs by MTT assay. The class given is cell-based. The gist of the method:
(§2)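 Seeded at 5 × 10^3 cells/well with graded compound levels, DMSO as negative control, 48 h. MTT added for 4 h, formazan dissolved in DMSO, OD read at 570 nm (reference 630 nm). IC50 by nonlinear regression; triplicate samples.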
In general terms: Tetrazolium assays rely on reduction of a dye to a coloured formazan, in cell work by metabolically active cells.

Data set [4] deals with T1, ATP-dependent translocase ABCB1. Put plainly: Inhibition of P-gp mediated efflux in adriamycin-resistant human HepG2 cells assessed as intracellular rhodamine-123 accumulation at 10 uM incubated in dark condition for 90 mins by flow cytometry relative to control. Type of data set: cell-based. The gist of the method:
as §1

Data set [5] relates to HepG2. Nature of the data set: Cytotoxicity against adriamycin-resistant human HepG2 cells assessed as inhibition of cell proliferation after 48 hrs by MTT assay. Type of data set: functional, cell-based. Particulars: HepG2, 48 h. In short, it runs like this: as §2
Data set [6] is described as follows: Cytotoxicity against HLF cells assessed as inhibition of cell proliferation after 48 hrs by MTT assay. Particulars: Homo sapiens. Type of data set: cell-based. The gist of the method: as §2
Data set [7] concerns the target T1, ATP-dependent translocase ABCB1. Put plainly: Inhibition of P-gp mediated efflux in adriamycin-resistant human HepG2 cells assessed as intracellular rhodamine-123 accumulation at 1 uM incubated in dark condition for 90 mins by flow cytometry. Type of data set: cell-based. The gist of the method:
as §1
On the technique in general: A flow cytometer gives signals particle by particle.

Data set [8] has the same target. Nature of the data set: Inhibition of P-gp mediated efflux in adriamycin-resistant human HepG2 cells assessed as intracellular rhodamine-123 accumulation at 0.125 uM incubated in dark condition for 90 mins by flow cytometry relative to control. The class given is cell-based. In short, it runs like this: as §1
In data set [9] the test system is HepG2. Nature of the data set: Multidrug resistance reversal activity in adriamycin-resistant human HepG2 cells xenografted in nude BALB/c mouse assessed as increase in mouse survival at 10 mg/kg, ip administered 2 hrs prior to ADR dosing at 5 mg/kg, ip on day 0/3/6 measured every day during compound dosing. Type of data set: functional, organism-based. The gist of the method: (§3)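 Female BALB/c nude mice, 5 weeks old, implanted s.c. in the right flank with 1 × 10^7 HepG2/ADR cells. At about 60 mm3, randomized into groups of seven and dosed ip on days 0, 3, 6: compound 10 mg/kg given 2 h before ADR 5 mg/kg. Controls got saline with 0.5% DMSO and 5% Kolliphor HS 15. Tumor size and body weight measured daily; survival tracked. IR from mean tumor weights; Student's t test, P < 0.05.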

Data set [10] has as its system HepG2. Put plainly: Multidrug resistance reversal activity in adriamycin-resistant human HepG2 cells xenografted in nude BALB/c mouse assessed as tumor growth inhibition at 10 mg/kg, ip administered 2 hrs prior to ADR dosing at 5 mg/kg, ip on day 0/3/6 measured every day during compound dosing. Type of data set: functional. In short, it runs like this: as §3

T1 sequence (P08183 whole entry): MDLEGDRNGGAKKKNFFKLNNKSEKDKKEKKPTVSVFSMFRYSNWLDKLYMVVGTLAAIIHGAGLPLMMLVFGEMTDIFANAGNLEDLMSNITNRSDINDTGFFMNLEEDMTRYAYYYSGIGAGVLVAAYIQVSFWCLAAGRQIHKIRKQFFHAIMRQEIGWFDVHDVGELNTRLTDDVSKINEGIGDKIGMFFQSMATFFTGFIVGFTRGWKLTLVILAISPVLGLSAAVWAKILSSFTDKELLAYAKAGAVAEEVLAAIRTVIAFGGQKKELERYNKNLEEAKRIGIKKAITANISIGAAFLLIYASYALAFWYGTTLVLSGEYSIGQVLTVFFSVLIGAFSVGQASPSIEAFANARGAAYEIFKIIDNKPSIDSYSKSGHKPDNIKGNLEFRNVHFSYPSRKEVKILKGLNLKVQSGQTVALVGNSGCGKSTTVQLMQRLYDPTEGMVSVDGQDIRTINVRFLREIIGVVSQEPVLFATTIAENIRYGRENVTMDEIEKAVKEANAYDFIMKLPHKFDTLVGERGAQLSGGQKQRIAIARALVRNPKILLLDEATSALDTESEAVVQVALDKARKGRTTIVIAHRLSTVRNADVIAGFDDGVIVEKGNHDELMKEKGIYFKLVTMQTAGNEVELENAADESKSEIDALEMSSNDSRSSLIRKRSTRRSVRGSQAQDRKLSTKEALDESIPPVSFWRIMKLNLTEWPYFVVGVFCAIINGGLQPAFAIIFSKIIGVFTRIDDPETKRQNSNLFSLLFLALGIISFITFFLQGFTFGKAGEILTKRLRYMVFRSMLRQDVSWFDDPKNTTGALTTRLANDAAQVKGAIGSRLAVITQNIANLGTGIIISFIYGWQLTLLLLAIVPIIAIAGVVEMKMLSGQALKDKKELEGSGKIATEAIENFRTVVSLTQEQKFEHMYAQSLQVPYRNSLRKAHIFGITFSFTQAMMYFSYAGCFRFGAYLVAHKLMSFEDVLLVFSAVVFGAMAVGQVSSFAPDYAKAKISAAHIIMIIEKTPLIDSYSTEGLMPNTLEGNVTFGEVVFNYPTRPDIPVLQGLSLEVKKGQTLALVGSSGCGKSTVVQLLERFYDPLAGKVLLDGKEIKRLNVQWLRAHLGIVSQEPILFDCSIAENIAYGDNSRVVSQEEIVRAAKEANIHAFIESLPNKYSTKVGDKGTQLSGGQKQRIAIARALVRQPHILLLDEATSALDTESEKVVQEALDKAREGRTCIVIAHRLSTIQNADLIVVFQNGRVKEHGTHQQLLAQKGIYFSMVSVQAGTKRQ

Broadly, the half-life is the time in which the quantity being followed falls by half. What is called pIC50 is the IC50 on a negative log10 scale, so that one unit is a factor of ten. `COc1cc2c(cc1OC)CN(CCc1ccc(NC(=O)c3cc(OC)c(OC)cc3NC(=O)c3cnc4ccccc4c3)cc1)CC2`: the k el at 100 µM in data set [1] is 5.5e-05 s⁻¹. Also, the FC is given as 2.97 in data set [2] and 1.04 in data set [8]. The half-life at 100 µM in data set [3] stood at 3.5 h. Besides, the pIC50 was 4.88 in the data set on NCI/ADR-RES, 4.43 in the data set with HepG2 [5] and 4.78 in data set [6]. Moreover, the INH result in data set [4] is given as “Active”; in [7], “Not Active”.
For `COc1ccc(CCN(C)CCCC(C#N)(c2ccc(OC)c(OC)c2)C(C)C)cc1OC` (configuration not stated), the k el at 100 µM in [1] is 0.000392 s⁻¹.
For orientation: TGI means the reduction of tumour growth relative to the control group. Consider `CC(=O)O[C@@H]1C[C@@H](OC(=O)c2ccccc2)/C(C)=C/[C@H]2[C@@H](OC(=O)c3ccccc3)[C@@H](C)[C@H](O)[C@]2(OC(C)=O)[C@H](O)[C@](C)(O)CCC1(C)C`, for which the k el at 100 µM in data set [1] is 1.33e-05 s⁻¹. For the same compound, the values for the FC in data set [2] and in data set [8] were 2.74 and 1.34, respectively. Besides, the outcome in the data set with HepG2 [9] was Active. Further, in data set [3], the half-life at 100 µM was 14.4 h. The pIC50 in the data set with NCI/ADR-RES was under 3.82; with HepG2 [5] it was under 3.82; in [6], under 4.00. The INH entry in [4] and in data set [7] was “Active” throughout. Also, the TGI in the data set with HepG2 [10] is listed as 62.89%.
As to `C[C@]12CC[C@H]3[C@@H](CCC4=CC(=O)CC[C@@]43C)[C@@H]1CC[C@@H]2O` [TESTOSTERONE], the k el at 100 µM in data set [1] is 0.00444 s⁻¹.
